These results are taken from ChEMBL document CHEMBL3797138, “Discovery of a Selective and Potent Inhibitor of Mitogen-Activated Protein Kinase-Interacting Kinases 1 and 2 (MNK1/2) Utilizing Structure-Based Drug Design” (J Med Chem, 2016).

For data set [1], the target named is MAP kinase-interacting serine/threonine-protein kinase 1 (Homo sapiens, UniProt Q9BUB5). The experiment in a line: Inhibition of ERK2-activated full length wild type MNK1a (unknown origin) using biotin-SGSGKRREILSRRPSYR-NH2 as substrate after 2 hrs by HTRF assay. In short, it runs like this: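 In-house full-length MNK1a (0.5 nM final) activated by full-length ERK2 (0.5 nM final). Biotin-crebtide 200 nM and ATP 200 µM. Buffer: 50 mM Hepes pH 7.5, 5 mM MgCl2, 0.05% BSA, 0.01% Tween-20, 1 mM DTT, 2.5% DMSO. Reaction run 2 h, then stopped with EDTA/KF buffer holding Eu-anti-phospho-creb (0.23 nM) and streptavidin-XL665 (50 nM). Read by HTRF after overnight development in the dark.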
Sequence of MAP kinase-interacting serine/threonine-protein kinase 1 (Q9BUB5 whole entry): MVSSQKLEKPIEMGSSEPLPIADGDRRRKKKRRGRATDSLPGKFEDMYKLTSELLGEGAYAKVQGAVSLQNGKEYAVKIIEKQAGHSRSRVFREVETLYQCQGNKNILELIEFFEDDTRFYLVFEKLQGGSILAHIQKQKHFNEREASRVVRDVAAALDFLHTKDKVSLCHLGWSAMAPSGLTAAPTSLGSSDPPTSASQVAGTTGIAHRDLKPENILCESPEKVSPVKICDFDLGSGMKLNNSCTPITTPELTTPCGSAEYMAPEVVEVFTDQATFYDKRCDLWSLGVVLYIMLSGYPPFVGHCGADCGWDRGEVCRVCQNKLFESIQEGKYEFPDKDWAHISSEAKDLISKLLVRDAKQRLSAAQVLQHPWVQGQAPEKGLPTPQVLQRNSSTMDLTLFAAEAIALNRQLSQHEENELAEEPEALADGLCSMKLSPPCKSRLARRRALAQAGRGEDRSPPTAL
On the technique in general: Time-resolved FRET reads energy transfer from a long-lived donor to a nearby acceptor.

Data set [2] addresses MAP kinase-interacting serine/threonine-protein kinase 2 (Homo sapiens, UniProt Q9HBH9). The experiment in a line: Inhibition of N-terminal 6His-tagged recombinant human full length wild type MNK2b using biotin-SGSGKRREILSRRPSYR-NH2 as substrate after 1 hr by HTRF assay. In short, it runs like this:
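Commercial full-length wild-type MNK2b at 1 nM final, with biotin-crebtide 200 nM and ATP 200 µM. Buffer: 50 mM Hepes pH 7.5, 5 mM MgCl2, 0.05% BSA, 0.01% Tween-20, 1 mM DTT, 2.5% DMSO. Stop/detection buffer: 20 mM EDTA, 0.1% BSA, 0.4 M KF, with Eu-anti-phospho-creb antibody 0.23 nM and SA-XL665 50 nM. Developed overnight in the dark at room temperature; HTRF read, excitation 320 nm, emission 665 nm.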

Data set [3] concerns the target Cyclin-dependent kinase 1 (Homo sapiens, UniProt P06493). The experiment in a line: Inhibition of CDK1 (unknown origin).
Data set [4] addresses Cyclin-dependent kinase 2 (Homo sapiens, UniProt P24941). The experiment in a line: Inhibition of CDK2 (unknown origin).
Data set [5] can be described thus: Solubility of the compound at pH 7.4 by high throughput assay. To be noted: buffer.
Data set [6] in a line: Lipophilicity, log D of the compound at pH 7.4. Particulars: buffer.
Data set [7] concerns the target MAP kinase-interacting serine/threonine-protein kinase 1/2 (Homo sapiens, UniProt Q9HBH9+Q9BUB5). Description: Inhibition of MNK1/2 in human KMS11-luc cells assessed as inhibition of EIF4E phosphorylation at S209 after 3 hrs by quantitative electrochemiluminescence assay. It counts as cell-based. In short, it runs like this: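 KMS11-luc cells seeded at 300,000 cells/well and exposed to compounds for 3 h at 37 °C, 5% CO2, then lysed in well with Triton-based buffer. Lysate captured overnight at 4 °C on blocked ECL plates. Detection: anti-phospho-EIF4E (S209) antibody 1:200 plus sulfo-tag goat anti-rabbit 1:400, 2 h at room temperature, electrochemiluminescence read. Phospho-EIF4E signal normalized to total YB1 for EC50.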

Data set [8] is described as follows: Apparent permeability across apical to basolateral side in human Caco2 cells. Particulars: Caco-2. A general note: Passage across Caco-2 layers is used to estimate intestinal permeability.
Data set [9] can be described thus: Efflux ratio of apparent permeability across basolateral to apical side over apical to basolateral side in human Caco2 cells. Particulars: Caco-2.
The target of data set [10] is Cyclin-dependent kinase 9 (Homo sapiens, UniProt P50750). The experiment in a line: Inhibition of CDK9 (unknown origin).
Sequence of Cyclin-dependent kinase 9 (P50750 whole entry): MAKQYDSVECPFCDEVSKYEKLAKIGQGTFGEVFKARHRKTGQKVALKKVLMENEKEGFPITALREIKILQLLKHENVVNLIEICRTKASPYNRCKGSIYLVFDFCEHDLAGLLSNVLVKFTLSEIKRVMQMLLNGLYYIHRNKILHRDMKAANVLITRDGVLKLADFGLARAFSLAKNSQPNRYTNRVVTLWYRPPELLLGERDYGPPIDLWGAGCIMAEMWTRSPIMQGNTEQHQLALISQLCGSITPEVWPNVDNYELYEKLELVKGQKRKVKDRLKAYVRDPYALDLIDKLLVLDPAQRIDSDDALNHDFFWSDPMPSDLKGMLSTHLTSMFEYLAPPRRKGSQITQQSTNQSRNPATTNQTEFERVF
Data set [11] can be described thus: Antiproliferative activity against luciferase expressing human KMS11 cells after 5 days by CellTiter-Glo luminescent assay. In kind it is functional, cell-based. To be noted: KMS-11, 120 h. In short, it runs like this:
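KMS11-luc cells seeded at 2500 cells/well; compounds added 2 h after seeding, then incubated 5 days at 37 °C, 5% CO2. CellTiter-Glo added in equal volume, shaken 2 min, kept 10 min dark at room temperature, and luminescence read. EC50 fitted from % inhibition versus concentration (µM) with a four-parameter equation.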
On the technique in general: In ATP-based viability assays light output follows the ATP content of the culture.

Data set [12] deals with Calcium/calmodulin-dependent protein kinase type II subunit delta (Homo sapiens, UniProt Q13557). Description: Inhibition of CAMK2D (unknown origin).
Sequence of Calcium/calmodulin-dependent protein kinase type II subunit delta (Q13557 whole entry): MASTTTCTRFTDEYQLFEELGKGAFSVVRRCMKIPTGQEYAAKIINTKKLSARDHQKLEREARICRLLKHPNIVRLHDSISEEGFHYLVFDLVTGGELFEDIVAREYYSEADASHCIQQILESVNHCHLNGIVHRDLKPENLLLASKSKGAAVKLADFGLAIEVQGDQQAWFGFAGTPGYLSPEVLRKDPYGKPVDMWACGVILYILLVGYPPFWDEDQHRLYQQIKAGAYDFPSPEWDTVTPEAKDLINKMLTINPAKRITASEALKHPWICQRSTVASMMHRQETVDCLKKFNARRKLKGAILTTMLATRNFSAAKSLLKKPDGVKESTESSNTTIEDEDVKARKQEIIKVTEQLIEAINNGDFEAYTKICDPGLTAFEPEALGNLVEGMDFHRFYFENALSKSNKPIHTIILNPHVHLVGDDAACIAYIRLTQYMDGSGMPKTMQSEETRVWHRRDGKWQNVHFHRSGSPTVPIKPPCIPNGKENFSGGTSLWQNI
Data set [13] has as its target T1, Receptor-type tyrosine-protein kinase FLT3 (Homo sapiens, UniProt P36888).
T1 sequence (P36888 whole entry): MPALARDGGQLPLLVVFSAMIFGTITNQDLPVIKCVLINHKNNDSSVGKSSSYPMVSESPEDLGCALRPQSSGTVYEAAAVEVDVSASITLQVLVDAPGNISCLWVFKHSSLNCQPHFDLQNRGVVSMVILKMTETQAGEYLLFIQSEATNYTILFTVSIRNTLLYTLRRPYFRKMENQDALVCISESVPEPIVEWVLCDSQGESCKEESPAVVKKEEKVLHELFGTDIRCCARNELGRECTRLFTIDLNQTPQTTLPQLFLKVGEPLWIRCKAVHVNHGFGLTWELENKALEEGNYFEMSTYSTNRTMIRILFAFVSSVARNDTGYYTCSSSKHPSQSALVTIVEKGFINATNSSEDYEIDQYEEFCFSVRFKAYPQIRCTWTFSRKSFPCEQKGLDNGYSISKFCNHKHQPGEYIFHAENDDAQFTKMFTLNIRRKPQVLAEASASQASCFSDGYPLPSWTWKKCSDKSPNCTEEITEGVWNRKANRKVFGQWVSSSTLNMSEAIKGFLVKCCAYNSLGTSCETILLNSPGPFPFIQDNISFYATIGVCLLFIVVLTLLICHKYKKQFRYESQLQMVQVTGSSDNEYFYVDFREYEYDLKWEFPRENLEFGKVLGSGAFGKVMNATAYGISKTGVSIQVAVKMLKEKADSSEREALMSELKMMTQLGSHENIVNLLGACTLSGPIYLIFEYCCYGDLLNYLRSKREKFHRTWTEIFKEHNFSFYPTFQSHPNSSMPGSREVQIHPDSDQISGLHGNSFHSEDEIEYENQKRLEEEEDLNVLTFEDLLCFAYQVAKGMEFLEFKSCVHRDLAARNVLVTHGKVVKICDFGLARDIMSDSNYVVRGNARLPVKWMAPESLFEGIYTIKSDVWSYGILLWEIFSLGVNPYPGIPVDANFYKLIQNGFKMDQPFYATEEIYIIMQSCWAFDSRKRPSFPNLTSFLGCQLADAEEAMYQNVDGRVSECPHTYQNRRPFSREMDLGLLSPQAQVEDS
The experiment in a line: Inhibition of FLT3 (unknown origin).

Data set [14] has as its target Serine/threonine-protein kinase pim-2 (Homo sapiens, UniProt Q9P1W9). Description: Inhibition of PIM2 (unknown origin).
Data set [15] addresses Rho-associated protein kinase 2 (Homo sapiens, UniProt O75116). The experiment in a line: Inhibition of ROCK2 (unknown origin).
Data set [16] can be described thus: Inhibition of CYP450 (unknown origin). It counts as ADME, Homo sapiens.
A short description of data set [17]: Intrinsic clearance in rat liver microsomes. In kind it is ADME.
Data set [18] can be described thus: Hepatic extraction ratio in rat liver microsomes. It counts as ADME. Particulars: read-out: ERH.

The structures appear in SMILES notation. Values after ≈ are worked out from the molar mass of the structure shown. Some results are limits rather than exact numbers.

Sequence of MAP kinase-interacting serine/threonine-protein kinase 2 (Q9HBH9 whole entry): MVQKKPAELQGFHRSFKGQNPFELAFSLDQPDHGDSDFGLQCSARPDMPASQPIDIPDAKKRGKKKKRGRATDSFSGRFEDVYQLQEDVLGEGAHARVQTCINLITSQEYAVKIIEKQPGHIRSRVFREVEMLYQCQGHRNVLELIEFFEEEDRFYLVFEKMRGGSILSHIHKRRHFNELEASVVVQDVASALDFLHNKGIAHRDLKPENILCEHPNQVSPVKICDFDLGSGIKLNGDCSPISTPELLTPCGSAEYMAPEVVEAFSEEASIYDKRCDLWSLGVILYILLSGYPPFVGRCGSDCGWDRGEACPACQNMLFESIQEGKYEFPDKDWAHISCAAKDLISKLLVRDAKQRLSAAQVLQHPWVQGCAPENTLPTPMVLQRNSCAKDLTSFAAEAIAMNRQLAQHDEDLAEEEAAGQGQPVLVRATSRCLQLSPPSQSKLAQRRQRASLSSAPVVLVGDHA
Sequence of Cyclin-dependent kinase 1 (P06493 whole entry): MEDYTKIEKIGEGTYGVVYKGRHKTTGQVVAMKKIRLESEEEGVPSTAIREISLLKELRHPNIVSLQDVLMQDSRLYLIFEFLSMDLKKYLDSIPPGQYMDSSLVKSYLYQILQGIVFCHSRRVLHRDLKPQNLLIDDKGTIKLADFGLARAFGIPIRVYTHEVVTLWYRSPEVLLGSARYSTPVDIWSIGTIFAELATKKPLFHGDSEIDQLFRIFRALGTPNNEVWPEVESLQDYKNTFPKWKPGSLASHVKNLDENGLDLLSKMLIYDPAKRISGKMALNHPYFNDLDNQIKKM
Sequence of Serine/threonine-protein kinase pim-2 (Q9P1W9 whole entry): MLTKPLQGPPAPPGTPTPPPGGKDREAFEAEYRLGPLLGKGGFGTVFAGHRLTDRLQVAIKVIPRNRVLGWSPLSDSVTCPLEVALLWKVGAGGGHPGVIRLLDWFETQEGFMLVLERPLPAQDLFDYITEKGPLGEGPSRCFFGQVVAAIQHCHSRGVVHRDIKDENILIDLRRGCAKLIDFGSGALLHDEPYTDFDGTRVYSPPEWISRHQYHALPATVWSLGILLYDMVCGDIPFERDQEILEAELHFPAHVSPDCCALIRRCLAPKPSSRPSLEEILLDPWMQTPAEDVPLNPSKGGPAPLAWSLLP
Sequence of Rho-associated protein kinase 2 (O75116 whole entry): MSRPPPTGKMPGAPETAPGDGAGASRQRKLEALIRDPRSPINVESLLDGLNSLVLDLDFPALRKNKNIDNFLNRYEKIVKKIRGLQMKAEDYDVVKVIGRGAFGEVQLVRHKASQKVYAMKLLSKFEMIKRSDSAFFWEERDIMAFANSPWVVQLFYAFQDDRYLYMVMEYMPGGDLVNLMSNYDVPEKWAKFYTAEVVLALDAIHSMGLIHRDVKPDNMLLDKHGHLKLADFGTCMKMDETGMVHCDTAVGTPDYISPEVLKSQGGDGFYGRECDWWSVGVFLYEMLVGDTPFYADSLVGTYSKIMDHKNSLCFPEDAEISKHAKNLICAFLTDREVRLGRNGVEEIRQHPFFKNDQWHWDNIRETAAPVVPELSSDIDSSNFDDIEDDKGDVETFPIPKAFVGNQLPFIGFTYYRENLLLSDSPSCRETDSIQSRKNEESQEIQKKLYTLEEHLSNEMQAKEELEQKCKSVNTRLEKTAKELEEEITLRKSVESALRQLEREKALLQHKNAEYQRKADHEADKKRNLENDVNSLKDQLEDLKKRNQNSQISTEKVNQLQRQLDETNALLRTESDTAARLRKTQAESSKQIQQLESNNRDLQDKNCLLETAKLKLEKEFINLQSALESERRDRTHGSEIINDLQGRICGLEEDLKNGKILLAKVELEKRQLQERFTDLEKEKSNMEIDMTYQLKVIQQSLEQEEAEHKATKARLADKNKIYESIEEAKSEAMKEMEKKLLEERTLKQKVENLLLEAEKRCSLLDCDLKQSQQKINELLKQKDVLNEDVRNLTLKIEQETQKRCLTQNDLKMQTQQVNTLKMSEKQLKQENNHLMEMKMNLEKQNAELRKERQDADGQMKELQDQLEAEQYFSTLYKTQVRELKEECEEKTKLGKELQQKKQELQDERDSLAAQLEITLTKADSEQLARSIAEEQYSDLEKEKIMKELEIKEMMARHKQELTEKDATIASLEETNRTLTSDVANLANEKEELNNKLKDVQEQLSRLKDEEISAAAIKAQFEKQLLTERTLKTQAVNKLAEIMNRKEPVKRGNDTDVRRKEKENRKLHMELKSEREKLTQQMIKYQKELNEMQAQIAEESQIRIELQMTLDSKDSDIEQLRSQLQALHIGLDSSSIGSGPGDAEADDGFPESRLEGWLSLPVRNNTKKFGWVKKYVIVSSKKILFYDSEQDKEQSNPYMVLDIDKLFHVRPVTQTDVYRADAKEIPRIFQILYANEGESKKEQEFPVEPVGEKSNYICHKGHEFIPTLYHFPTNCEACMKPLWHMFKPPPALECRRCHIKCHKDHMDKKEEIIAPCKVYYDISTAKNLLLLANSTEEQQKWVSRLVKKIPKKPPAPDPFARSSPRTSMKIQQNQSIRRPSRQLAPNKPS

As for `Nc1ncccc1-c1nc2ccccc2[nH]1`, the IC50 (in general, the midpoint of a concentration-inhibition curve) in data set [1] came to 700 nM; in data set [2] it was 900 nM; in [3] it was 10000 nM; in data set [4], 25000 nM. The amount in solution in data set [5] (solubility) came to 300 µM (≈ 63.1 µg/mL). For the same molecule, the logD – broadly, lipophilicity at a set pH, counting ionised and neutral species – in data set [6] was 3.
Turning to `CN(C)C(=O)c1cccc(-c2cnc(N)c(-c3nc4ccccc4[nH]3)c2)c1`, the IC50 in [1] was found to be 36 nM; in [2] it was 34 nM; in data set [3], 1000 nM; in data set [4], 5700 nM. For the same molecule, the logD in data set [6] came out at 4.2.
`CN(C)C(=O)c1cccc(-c2cnc(N)c(-c3nc4cccc(N5CCNCC5)c4[nH]3)c2)c1`: the IC50 in data set [1] is 4 nM; in [2], 2 nM; in data set [3], 1000 nM; in data set [4], 4000 nM. Also, the solubility (in general, the concentration that dissolves in the medium under given conditions) in data set [5] worked out at 102 µM (≈ 45 µg/mL). The logD in [6] was determined as 1.8. For the same molecule, the EC50 (in general, the concentration that produces a half-maximal response) in [7] turned out to be 130 nM. Besides, the apparent permeability from apical to basolateral (Papp A→B) (usually the apparent permeability from the apical to the basolateral side of a cell layer) in data set [8] stood at 4 ×10⁻⁶ cm/s. The efflux ratio (as a rule, the permeability from basolateral to apical divided by that in the opposite direction, in the common usage) in [9] amounted to 3.6.
Take `C[C@H]1CN(c2cccc3nc(-c4nc(-c5cccc(C(=O)N(C)C)c5)cnc4N)n(C)c23)CCN1`: the IC50 in data set [1] is 1.5 nM; in data set [2] it was 0.7 nM; in data set [3], 1000 nM; in data set [4], 3400 nM. In addition, the EC50 in data set [7] was 3 nM.
Take `CN(C)C(=O)c1cccc(-c2cnc(N)c(-c3nc4cccc(N5CCNCC5)c4[nH]3)n2)c1`: the IC50 in data set [1] stood at 80 nM; in data set [2], 20 nM; in data set [3], 1700 nM; in [4], 11000 nM. This molecule gave a solubility in data set [5] of 70 µM (≈ 31 µg/mL). The logD in data set [6] was 1.9. Besides, the EC50 in [7] worked out at 50 nM. The Papp A→B in data set [8] is 0.7 ×10⁻⁶ cm/s. Moreover, the efflux ratio in [9] is 87.
Take `CN(C)C(=O)c1cccc(-c2cnc(N)c(-c3nc4cccc(N5CCNCC5)c4n3C)n2)c1`: the IC50 in [1] turned out to be 2 nM; in data set [2], 1 nM; in [3] it was 500 nM; in data set [4], 1400 nM. This molecule also registered a solubility in data set [5] of 254 µM (≈ 116 µg/mL). The same molecule displayed a logD in data set [6] of 1.1. For the same molecule, in data set [7], the EC50 stood at 5 nM. For the same molecule, in data set [8], the Papp A→B was 9 ×10⁻⁶ cm/s. Besides, the efflux ratio in [9] worked out at 2.3.
In the case of `Nc1ncc(-c2ccccc2)cc1-c1nc2ccccc2[nH]1`, the IC50 in [1] is 120 nM; in data set [2] it was 720 nM; in data set [3] it was 160 nM; in [4] it was 1300 nM. The molecule also registered a logD in data set [6] above 4.2.
Consider `C[C@H]1CN(c2cccc3nc(-c4nc(-c5cc(C(=O)N(C)C)ccn5)cnc4N)n(C)c23)CCN1`, for which the IC50 is 3 nM in [1]; 3 nM in [2]; above 25000 nM in data set [3]; above 25000 nM in data set [4]; above 25000 nM in data set [10]; 690 nM in data set [12]. In addition, the IC50 in data set [13] is 280 nM; in [14], 730 nM; in [15] it was 370 nM; in [16], above 40000 nM. Further, the solubility in [5] was found to be 220 µM (≈ 104 µg/mL). Further, in data set [6], the logD was 1.9. Also, the figures for the half-maximal effective concentration (EC50) in [7] and in data set [11] were 0.6 nM and 1700 nM, respectively. Further, in data set [8], the Papp A→B turned out to be 5 ×10⁻⁶ cm/s. Moreover, the efflux ratio in data set [9] was 5. The molecule also displayed a CLint in data set [17] of 32 µL/min/mg. The hepatic extraction ratio in [18] stood at 0.54.
In data set [11], `CC(=O)C1=C(O)C=C2Oc3c(C(N)=O)c(O)cc(O)c3[C@]2(C)C1=O` came in with an EC50 above 10000 nM.
